# System: SH-SY5Y
# Experiment: Neuroprotective activity against tunicamycin-induced cell death in human SH-SY5Y cells pretreated for 6 hrs followed by tunicamycin addition measured after 48 hrs by MTT assay
# Type: functional, cell-based
# Method in brief: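 SH-SY5Y cells grown in DMEM/High Glucose:F12 (1:1) with 10% FBS at 37 °C, 5% CO2, seeded 4 × 10^3/well and left 12 h. Compounds given at 25, 50 and 100 μM for 6 h, then tunicamycin added for 48 h. Medium replaced; MTT 0.5 mg/mL final, 4 h at 37 °C; absorbance 570 nm. Salubrinal 40 μM as positive control; three independent experiments, means ± SEM; EC50 derived.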
Compound,Activity,EC50 [µM]
C=CCc1cc(O)c(-c2c(OC)cc([C@@H]3OO[C@@H]3CO)cc2OC)c(OC)c1,Dose-dependent effect,21 to 75
COc1ccc([C@@H]2C(=O)OC[C@H]2c2ccc(O)c(OC)c2)cc1,Dose-dependent effect,21 to 75
OC[C@H]1O[C@@H](OC/C=C/c2ccccc2)[C@H](O)[C@@H](O)[C@@H]1O,Dose-dependent effect,21 to 75
C=CCc1cc(O)c(-c2c(OC)cc([C@H]3OO[C@H]3CO)cc2OC)c(OC)c1,Dose-dependent effect,21 to 75
COc1cc([C@H](OC)[C@@H]2CO[C@@H](c3cc(OC)c(O)c(OC)c3)[C@@H]2COC(C)=O)cc(OC)c1O,Dose-dependent effect,21 to 75
COc1ccc([C@@H]2C(=O)OC[C@H]2c2ccc3c(c2)OCO3)cc1,Dose-dependent effect,21 to 75
O=C(CCc1ccccc1)OC/C=C/c1ccccc1,Dose-dependent effect,21 to 75
O=C1OC[C@@H](c2ccc(O)c(O)c2)[C@@H]1c1ccc(O)cc1,Dose-dependent effect,21 to 75

# — ChEMBL document CHEMBL4145612, “Phenolic Constituents Isolated from the Twigs of Cinnamomum cassia and Their Potential Neuroprotective Effects” (J Nat Prod, 2018)
